Results: PubChem BioAssay AID504382 (The Scripps Research Institute Molecular Screening Center, 2011)
About 460 (18%) of roughly 2,500 compounds were called active. A selection follows. Values without a mark were called inactive.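 Rule for the calls: active = mean activation above a cutoff of low control average plus 3 SD from the earlier screen (cut at about 12% in these data); inactive = the rest.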

Assay: IANBD-channel fluorescence artefacts in buffer – biochemical, artefact control for cardiac RTF calcium sensitizer project, confirmation (AID 504382)
Conditions: IANBD fluorescence interference counterscreen, EC20 Ca2+, at 7.2 µM, hits give high values, scaled: EC20 calcium 0, EC100 calcium 100
Outline: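 timing = compound incubation 15 min at 25 °C before fluorescence reading | technique = fluorescence at 480 nm excitation, 540 nm emission | evaluation = interference relative to controls | replication = triplicate wells per compound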
`O=C(CSc1n[nH]c(-c2cccs2)n1)N1CCOCC1` showed a fluorescence artifact activation of -0.05%.
`Cc1ccc2c(c1)c(/C=C/c1cc[n+](C)cc1)c(C)n2C` gave a fluorescence artifact activation of 1.43%.
With `COC(=O)Cn1cc(/C=C/c2cc[n+](C)cc2)c2ccccc21` the fluorescence artifact activation was 1.9%.
In the case of `COc1cc([C@@H]2[C@H]3CN(C)CC=C3C(C#N)=C(N)C2(C#N)C#N)cc2c1OCO2`, the fluorescence artifact activation is reported as 0.14%.
In the case of `CCN(CC)c1ccc2c(c1)oc(=O)c1c(Cl)cc(=O)oc12`, the fluorescence artifact activation is reported as 21.4% (active).
For `CCc1ccccc1NC(=O)COc1ccc2c(=O)c(Oc3cc(C)ccc3C)coc2c1`, the fluorescence artifact activation was 664% (active).
With `C#CCOCCOCCOCCNc1nc(N2CCN(C(=O)Cn3cc(CCCCN)nn3)CC2)nc(N2CCN(C(=O)Cn3cc(CC(C)O)nn3)CC2)n1` (stereo not given) the fluorescence artifact activation was -0.09%.
In the case of `NC(=O)CC(NC(=O)c1ccc(Br)cc1)c1ccc(N2CCN(c3ccc(F)cc3)CC2)c([N+](=O)[O-])c1` (stereo not given), the fluorescence artifact activation is reported as 13.7% (active).
In the case of `COc1cccc(/C(O)=C/c2nc3ccc(C(=O)NCCc4cccc(C)c4)cc3[nH]c2=O)c1`, the fluorescence artifact activation is reported as 0.04%.
In the case of `NS(=O)(=O)c1cccc(NC(=O)CCc2ccc(S(=O)(=O)N3CCOCC3)cc2)c1`, the fluorescence artifact activation is reported as 31.3% (active).
Compound `CCOc1ccc(N(C)c2ccc(/C=C3/SC(=S)NC3=O)cc2)cc1` has a fluorescence artifact activation of 0.1%.
`CCCN1C(=O)S/C(=C\c2ccc(N3CCOCC3)o2)C1=O` gave a fluorescence artifact activation of 0.73%.
`O=C(N/N=C/c1ccc2c(c1)OCO2)/C(=C/c1ccc2c(c1)OCO2)NC(=O)c1ccccc1` gave a fluorescence artifact activation of 0.46%.
Work on `O=C(CS(=O)(=O)c1cn(Cc2ccc(F)cc2)c2ccccc12)N1CCOCC1` yielded a fluorescence artifact activation of -0.02%.
With `Cc1cc(NC(=O)/C(C#N)=C/c2ccc(-c3ccc(SC(F)F)cc3)o2)n(-c2ccccc2)n1` the fluorescence artifact activation was 291% (active).
With `CCN(CC)C(=O)C(=O)c1c(-c2ccccc2)[nH]c2ccccc12` the fluorescence artifact activation was 6.52%.
Compound `COC(=O)CN(c1cc(OC)ccc1OC)S(=O)(=O)c1ccc(OC)c(OC)c1` has a fluorescence artifact activation of 0.04%.
Work on `c1ccc2c(c1)CCCN2Cc1nnnn1CC1CCCO1` (stereo not given) yielded a fluorescence artifact activation of 0.36%.
Compound `Cc1ccc(S(=O)(=O)N2CCN(c3ncccn3)CC2)cc1C` has a fluorescence artifact activation of -0.05%.
For `COc1ccc2nc(C)cc(NCc3ccc(F)cc3)c2c1`, the fluorescence artifact activation was 0.15%.
For `N#C/C(=C/c1ccc(N2CCCCC2)o1)C(=O)Nc1ccc(Cl)cc1`, the fluorescence artifact activation was 36.7% (active).
Compound `Cc1cc(Cl)ccc1OCC(=O)NCCOc1nc(N2CCOCC2)nc(N2CCOCC2)n1` has a fluorescence artifact activation of 0.1%.
With `O=C(c1ccc(Nc2cccc(C(F)(F)F)c2)nc1)N1CCCC1` the fluorescence artifact activation was 55.9% (active).
Work on `Cc1ccc(C)c(C2=NNC(=O)CC2)c1` yielded a fluorescence artifact activation of 0.16%.
With `O=C(C1=C(O)C(=O)N(c2nccs2)C1c1ccccc1)c1cc2ccccc2o1` (stereo not given) the fluorescence artifact activation was -0.02%.
Work on `CCc1ccc(C(=O)NNC(=O)c2cccc(N3C(=O)CCC3=O)c2)cc1` yielded a fluorescence artifact activation of 2.93%.
In the case of `CNc1ccc2c3c(cccc13)C(=O)N(C)C2=O`, the fluorescence artifact activation is reported as 40.8% (active).
Work on `O=c1cc2oc3cc(O)c(O)cc3c(-c3ccccc3O)c-2cc1O` yielded a fluorescence artifact activation of 0.4%.
`COC(=O)CCC(=O)OC1(C)C(=O)C=C2C=C(C3CC3)N(c3cccc(C#N)c3)C=C2C1=O` (stereo not given) gave a fluorescence artifact activation of -0.02%.
With `CCC(=O)Nc1nc2c(c(=O)[nH]1)CCCC2` the fluorescence artifact activation was 0.02%.
For `CCCN(CCC)CC(O)Cn1cc(/C=C/C(=O)c2cccs2)c2ccccc21` (stereo not given), the fluorescence artifact activation was 0.1%.
With `N#Cc1c(-c2ccccc2F)cc(C2CC2)nc1SCC(=O)c1cccs1` the fluorescence artifact activation was 0.28%.
For `CC1=NN(C(=O)c2ccc(Cn3ccc([N+](=O)[O-])n3)cc2)C(O)(C(F)(F)F)C1` (stereo not given), the fluorescence artifact activation was 5.1%.
With `CN1C2CCC1/C(=C/c1cccn1C)C(=O)/C2=C\c1cccn1C` the fluorescence artifact activation was 0.09%.
With `Fc1ccc(OCc2nnc(SCCN3CCOCC3)o2)cc1` the fluorescence artifact activation was -0.06%.
With `N#C/C(=C/c1ccc(N2CCOCC2)o1)c1ccc(Cl)cc1` the fluorescence artifact activation was 0%.
With `CC1(C)CC(N2CCCC2)=CC(=[N+]2CCCCC2)C1` the fluorescence artifact activation was 2.5%.
`COc1ccc(OC)c(/C=C2/Sc3ccccc3C2=O)c1` gave a fluorescence artifact activation of 0.05%.
`Cc1ccc(NC(=O)C(C)Sc2nnc(C)n2C2CC2)cc1S(=O)(=O)N1CCOCC1` (stereo not given) showed a fluorescence artifact activation of 0.96%.
Work on `CN(Cc1ccccc1)C(=O)N1CCOCC1` yielded a fluorescence artifact activation of 0.11%.
Compound `O=C(N/N=C/c1sc2ccccc2c1O)c1ccccc1` has a fluorescence artifact activation of 9.97%.
For `COc1ccc(Cl)cc1NC(=O)CN(C)C(=O)c1ccc(N2CCCCCC2)c([N+](=O)[O-])c1`, the fluorescence artifact activation was 21.3% (active).
For `CCOC(=O)c1ccccc1-n1nnnc1C`, the fluorescence artifact activation was 0.06%.
`O=c1c2ccccc2nc2n1CCCN2` showed a fluorescence artifact activation of 2.97%.
Compound `N#CC1(C#N)C(c2ccccc2)OC23CCCCC2C1(C#N)C(=N)O3` (stereo not given) has a fluorescence artifact activation of 0.04%.
In the case of `O=C(O)CSc1nc2ccccc2nc1Cc1ccccc1F`, the fluorescence artifact activation is reported as 163% (active).
With `COc1c(O)cccc1-c1nnn(CCC(=O)OCC(=O)c2ccccc2)n1` the fluorescence artifact activation was 10.9%.
`Cc1cc(S(=O)(=O)N2CCCC(C(=O)Nc3ccc(C(=O)O)cc3)C2)ccc1Cl` (stereo not given) gave a fluorescence artifact activation of 1.39%.
`CCOc1ccc(C(=O)NCC(=O)Nc2ncccc2C)cc1OCC` gave a fluorescence artifact activation of 1.27%.
For `Fc1ccc(CN2CCCN(C(=S)Nc3ccc(F)cc3)CC2)cc1`, the fluorescence artifact activation was 17.4% (active).
With `CCCCn1c(N)c(N(CC(C)C)C(=O)Cc2ccc(S(=O)(=O)N3CCOCC3)s2)c(=O)[nH]c1=O` the fluorescence artifact activation was 3.01%.
Work on `COC(=O)c1ccc(-c2ccc(F)cc2)nc1C` yielded a fluorescence artifact activation of -0.07%.
`N#Cc1ccc(S(=O)(=O)NC2CCN(Cc3ccccc3)CC2)cc1` gave a fluorescence artifact activation of 2.37%.
`Cc1ccccc1S(=O)(=O)Cc1ccc(C(=O)NCCN(C)Cc2ccccc2)o1` showed a fluorescence artifact activation of 11%.
Compound `COC(=O)c1[nH]c2ccc(C)cc2c1NC(=O)C(C)N1CCN(C2CCCCC2)CC1` (stereo not given) has a fluorescence artifact activation of 0.08%.
For `Cc1ncc(CO)c2cc(-c3nnc(Nc4ccc5c(c4)OCO5)s3)c(=O)oc12`, the fluorescence artifact activation was 23.2% (active).
With `CCOc1ccc2ccccc2c1CNCCN1CCOCC1` the fluorescence artifact activation was 9.02%.
`Oc1[nH]c2ccc(Br)cc2c1N=Nc1ccc(F)cc1` showed a fluorescence artifact activation of 5.56%.
Compound `Cc1ccc(C(=O)/C=C/c2cn(CC(O)CN3CCOCC3)c3ccccc23)cc1` (stereo not given) has a fluorescence artifact activation of 0.01%.
Compound `O=C(NN1C(=O)/C(=C/c2ccc(O)cc2)SC1=S)c1ccccc1O` has a fluorescence artifact activation of 0.14%.
For `CCOC(=O)C1CCCN(C2=NC(=O)/C(=C/c3ccc(N(C)C)cc3)S2)C1` (stereo not given), the fluorescence artifact activation was 0.84%.
For `CCOC(=O)c1sc(N)c(C#N)c1COC(=O)CNC(=O)c1ccccc1`, the fluorescence artifact activation was -0.01%.
With `O=C(Cn1ncc2c3ccccc3n(Cc3cccc(Cl)c3)c2c1=O)NCC1CCCO1` (stereo not given) the fluorescence artifact activation was 0.38%.
With `O=C(Nc1cccc(Cl)c1)c1cc(S(=O)(=O)NCCc2ccc(Cl)cc2)ccc1F` the fluorescence artifact activation was 10.6%.
`CCOc1ccc(N(C(=O)CNC(=O)c2ccco2)C(C(=O)NC2CCCC2)c2ccncc2)cc1` (stereo not given) gave a fluorescence artifact activation of 0.08%.
In the case of `CN(C)c1ccc(/C=C/C(=O)c2ccc(O)cc2)cc1`, the fluorescence artifact activation is reported as -0.03%.
For `N#CC1=C(N)OC2=C(CC/C2=C\c2ccccc2Cl)C1c1ccccc1Cl` (stereo not given), the fluorescence artifact activation was 125% (active).
Compound `CC1=C(C)CC(C(=O)NNC(=O)c2cccc(Cl)c2)C(C(=O)O)C1` (stereo not given) has a fluorescence artifact activation of -0.06%.
In the case of `COc1ccc(CN2CCC(C(=O)N3CCN(c4ccccc4F)CC3)CC2)cc1OC`, the fluorescence artifact activation is reported as 0.36%.
In the case of `CCOc1cc(/C=C2\NC(=O)NC2=O)cc([N+](=O)[O-])c1O`, the fluorescence artifact activation is reported as 0.01%.
In the case of `O=C1c2ccccc2C(=O)N1c1ccc(Cc2ccncc2)cc1`, the fluorescence artifact activation is reported as 5.28%.
In the case of `O=C(/C=C/c1ccccc1)N/C(=C/c1ccccc1)C(=O)NCCCO`, the fluorescence artifact activation is reported as 0.08%.
With `CCOC(=O)c1cnc2ccccc2c1Nc1ccc(C(=O)O)cc1` the fluorescence artifact activation was 50% (active).
Work on `CCCN1C=CC(=CC=C(C#N)C#N)C=C1` yielded a fluorescence artifact activation of 4.48%.
For `COC(=O)CN1C(=S)N(c2ccc(OC)cc2)C(=O)/C1=C/c1ccc(N2CCOCC2)cc1`, the fluorescence artifact activation was -0.04%.
With `CC(C)CC1=NN2C(=N)/C(=C\c3coc4ccccc4c3=O)C(=O)N=C2S1` the fluorescence artifact activation was 2.69%.
For `N#C/C(=C\c1ccccn1)c1nc2ccccc2s1`, the fluorescence artifact activation was 0.06%.
With `CCOc1ccc(Cn2nnc(C(=O)NCCc3ccccc3)c2N)cc1` the fluorescence artifact activation was 40.2% (active).
`O=C(NC(=S)NCC1CCCO1)C(c1ccccc1)c1ccccc1` (stereo not given) showed a fluorescence artifact activation of 0.17%.
Compound `Cc1ccccc1NC(=O)c1nnn(-c2ccc3c(c2)OCCO3)c1N` has a fluorescence artifact activation of 0.09%.
Compound `Cc1ccsc1C1C=C(c2cccc(Br)c2)Nc2ncnn21` (stereo not given) has a fluorescence artifact activation of -0.01%.
Work on `COc1ccc(-c2onc3ccc(C(C)=O)cc23)cc1` yielded a fluorescence artifact activation of 5.91%.
With `Cc1cc([N+](=O)[O-])nn1CC(=O)Nc1c(C)n(C)n(-c2ccccc2)c1=O` the fluorescence artifact activation was 3.39%.
With `CC(C)CSC1=NSC2=NC(=O)/C(=C\c3coc4ccccc4c3=O)C(=N)N12` the fluorescence artifact activation was 12.7% (active).
In the case of `CCOC(=O)NC1(C(F)(F)F)C(=O)NC(C)=C1C(=O)OC` (stereo not given), the fluorescence artifact activation is reported as 5.24%.
With `COc1ccc(-c2nnc(SCC(=O)c3ccc[nH]3)n2-c2ccccc2)cc1` the fluorescence artifact activation was 0.12%.
With `Cc1ccc(-c2ccc(CO)o2)cc1N` the fluorescence artifact activation was 28.2% (active).
`CCN(CC)c1ccc2c(Cl)c(Br)c(=O)oc2c1` gave a fluorescence artifact activation of 0.1%.
For `Nc1ccc2c3c(cccc13)-c1ccccc1-2`, the fluorescence artifact activation was 0.02%.
In the case of `COc1ccc(-n2c(C)cc(/C=C3\SC(=S)NC3=O)c2C)cc1`, the fluorescence artifact activation is reported as -0.04%.
